Our source for the inhibition values is ChEMBL document CHEMBL4190262, “Tuning of β-glucosidase and α-galactosidase inhibition by generation and in situ screening of a library of pyrrolidine-triazole hybrid molecules” (Eur J Med Chem, 2017).

Molecules are shown by their SMILES. Activity calls are given as the source filed them. The rule behind the calls is not given here. Some results are limits rather than exact numbers.

One test relates to Prunus dulcis. Kind of test: Inhibition of almond beta-glucosidase at 1 mM using p-nitrophenyl glycopyranoside preincubated for 5 mins followed by substrate addition measured after 20 mins by visible absorption spectroscopic method relative to control. In outline: (§1)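 Test compound at 1 mM in well. Mix: 0.01–0.5 units/mL enzyme plus 10 mM p-nitrophenyl glycopyranoside (aqueous solution), buffered to the enzyme's optimal pH. Enzyme and inhibitor preincubated 5 min at rt. Substrate then added and incubated 20 min at 37 °C. Stopped with sodium borate (pH 9.8). p-Nitrophenolate read at 405 nm. Duplicates averaged.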

For a further test, the system named is Aspergillus niger. The test is described as follows: Inhibition of Aspergillus niger amyloglucosidase at 1 mM using p-nitrophenyl glycopyranoside preincubated for 5 mins followed by substrate addition measured after 20 mins by visible absorption spectroscopic method relative to control. An outline of the steps:
as §1

Test [1] concerns the target T1, Alpha-mannosidase (Canavalia ensiformis) (UniProt C0HJB3).
T1 sequence (whole entry): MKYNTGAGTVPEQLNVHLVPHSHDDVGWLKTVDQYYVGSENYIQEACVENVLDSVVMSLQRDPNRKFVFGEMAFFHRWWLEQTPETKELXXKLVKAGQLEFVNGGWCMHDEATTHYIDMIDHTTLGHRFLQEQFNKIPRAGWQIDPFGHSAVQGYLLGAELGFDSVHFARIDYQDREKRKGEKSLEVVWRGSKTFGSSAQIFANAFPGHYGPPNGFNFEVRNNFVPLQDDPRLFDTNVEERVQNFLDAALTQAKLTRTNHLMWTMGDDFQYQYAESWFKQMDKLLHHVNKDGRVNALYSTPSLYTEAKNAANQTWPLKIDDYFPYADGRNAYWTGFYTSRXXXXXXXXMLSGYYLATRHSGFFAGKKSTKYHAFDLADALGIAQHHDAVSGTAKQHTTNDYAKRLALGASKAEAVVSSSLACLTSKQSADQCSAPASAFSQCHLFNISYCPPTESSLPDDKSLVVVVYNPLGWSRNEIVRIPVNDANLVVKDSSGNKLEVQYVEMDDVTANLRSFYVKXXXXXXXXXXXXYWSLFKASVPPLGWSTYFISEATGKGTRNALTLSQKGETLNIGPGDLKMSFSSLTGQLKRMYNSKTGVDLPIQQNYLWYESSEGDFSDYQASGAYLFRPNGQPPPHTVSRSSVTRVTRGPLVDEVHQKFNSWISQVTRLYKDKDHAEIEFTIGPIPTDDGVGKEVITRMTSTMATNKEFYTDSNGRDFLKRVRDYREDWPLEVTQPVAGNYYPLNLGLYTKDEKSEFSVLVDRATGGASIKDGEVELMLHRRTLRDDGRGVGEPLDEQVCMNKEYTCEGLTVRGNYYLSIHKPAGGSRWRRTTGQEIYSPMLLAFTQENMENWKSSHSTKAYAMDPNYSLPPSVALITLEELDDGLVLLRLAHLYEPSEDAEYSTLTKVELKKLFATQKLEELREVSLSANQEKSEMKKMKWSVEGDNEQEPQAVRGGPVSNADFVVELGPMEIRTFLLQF
Kind of test: Inhibition of jack bean alpha-mannosidase at 1 mM using p-nitrophenyl glycopyranoside preincubated for 5 mins followed by substrate addition measured after 20 mins by visible absorption spectroscopic method relative to control. An outline of the steps:
as §1

The next test concerns Canavalia ensiformis. Kind of test: Inhibition of jack bean beta-N-acetylglucosaminidase at 1 mM using p-nitrophenyl glycopyranoside preincubated for 5 mins followed by substrate addition measured after 20 mins by visible absorption spectroscopic method relative to control. In outline: as §1
The species entered for another test is Bos taurus. The test is described as follows: Inhibition of bovine kidney alpha-L-fucosidase at 1 mM using p-nitrophenyl glycopyranoside preincubated for 5 mins followed by substrate addition measured after 20 mins by visible absorption spectroscopic method relative to control. In outline: as §1
The target of test [2] is T2, Beta-galactosidase (Aspergillus oryzae) (UniProt B7VU80).
T2 sequence (whole entry): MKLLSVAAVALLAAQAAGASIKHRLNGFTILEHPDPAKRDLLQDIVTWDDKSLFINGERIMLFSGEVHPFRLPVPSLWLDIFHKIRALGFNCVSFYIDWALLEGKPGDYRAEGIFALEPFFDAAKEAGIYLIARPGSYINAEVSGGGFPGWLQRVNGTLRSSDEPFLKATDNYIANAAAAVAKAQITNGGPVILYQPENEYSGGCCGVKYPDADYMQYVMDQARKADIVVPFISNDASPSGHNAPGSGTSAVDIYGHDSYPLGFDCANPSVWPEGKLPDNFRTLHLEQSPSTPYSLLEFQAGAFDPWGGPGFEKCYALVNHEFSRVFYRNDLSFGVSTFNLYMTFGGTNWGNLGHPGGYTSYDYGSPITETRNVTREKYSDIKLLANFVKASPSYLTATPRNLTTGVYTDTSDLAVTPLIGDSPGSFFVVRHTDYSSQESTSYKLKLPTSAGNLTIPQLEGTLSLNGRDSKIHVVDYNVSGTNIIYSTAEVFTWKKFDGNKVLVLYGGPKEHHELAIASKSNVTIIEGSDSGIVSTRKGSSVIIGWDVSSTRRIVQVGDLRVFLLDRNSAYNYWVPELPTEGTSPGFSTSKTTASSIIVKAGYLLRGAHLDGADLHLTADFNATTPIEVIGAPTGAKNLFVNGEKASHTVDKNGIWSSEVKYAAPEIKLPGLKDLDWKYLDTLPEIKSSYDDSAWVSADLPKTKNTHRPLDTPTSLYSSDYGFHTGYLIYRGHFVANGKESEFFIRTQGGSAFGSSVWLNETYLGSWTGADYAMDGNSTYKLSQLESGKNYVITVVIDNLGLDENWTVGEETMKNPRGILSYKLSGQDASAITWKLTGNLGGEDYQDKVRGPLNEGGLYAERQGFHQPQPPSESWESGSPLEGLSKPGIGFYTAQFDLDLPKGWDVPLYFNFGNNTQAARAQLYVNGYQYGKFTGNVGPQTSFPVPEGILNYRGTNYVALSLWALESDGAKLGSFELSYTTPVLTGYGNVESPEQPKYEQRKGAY
Kind of test: Inhibition of Aspergillus oryzae beta-galactosidase at 1 mM using p-nitrophenyl glycopyranoside preincubated for 5 mins followed by substrate addition measured after 20 mins by visible absorption spectroscopic method relative to control. In outline:
as §1

A further test relates to Cornu aspersum. Kind of test: Inhibition of snail beta-mannosidase at 1 mM using p-nitrophenyl glycopyranoside preincubated for 5 mins followed by substrate addition measured after 20 mins by visible absorption spectroscopic method relative to control. An outline of the steps: as §1

`O[C@@H]1[C@H](O)CN[C@@H]1Cn1cc(-c2ccccc2)nn1`: the values for the inhibition (in the test on Prunus dulcis; in the test filed under Bos taurus; in test [2]) were under 53%, 17% and 41%, respectively. Moreover, the inhibition result (in the test with Aspergillus niger; in test [1]; in the test on Canavalia ensiformis; in the test on Cornu aspersum) was “inactive” in each case.
Turning to `O[C@@H]1[C@H](O)CN[C@H]1Cn1cc(-c2ccccc2)nn1`, the inhibition in the test with Prunus dulcis amounted to 97%; in the test on Aspergillus niger, 38%; in the test listed under Bos taurus, 40%. In addition, the inhibition entry (in test [1]; in the test on Canavalia ensiformis; in test [2]; in the test on Cornu aspersum) was “inactive” each time.
